The values that follow come from ChEMBL document CHEMBL1142927, “Novel 3-iodo-8-ethoxypyrazolo[5,1-c][1,2,4]benzotriazine 5-oxide as promising lead for design of alpha5-inverse agonist useful tools for therapy of mnemonic damage” (Bioorg Med Chem, 2007).

The nature of assay [1]: Displacement of [3H]flumazenil from bovine brain cortex GABAA/Bz receptor. The arrangement: species or system Bos taurus. A digest of the protocol:
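Bovine cerebral cortex membranes in 50 mM Tris-citrate pH 7.4, [3H]Ro 15-1788 (70.8 Ci/mmol) as radioligand. […] At least six concentrations used, curve-fitted, Ki by Cheng–Prusoff; means ± SEM of five determinations in triplicate.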

Assay [2] is filed under the species Mus musculus. The assay is described as follows: Anxiogenic-like effect in CD1 Albino mouse assessed as decrease in time spent in light compartment in light-dark box test. It counts as functional, organism-based. A digest of the protocol:
(§1)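 Light/dark box test in male CD-1 mice dosed 30 min beforehand in 1% CMC vehicle. Number of transfers between compartments and time spent in the illuminated side counted over 5 min. Statistics by ANOVA with Fischer's test versus controls.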

The test system of assay [3] is Mus musculus. Description: Effect on motor coordination in CD1 Albino mouse assessed as number of falls in 30 secs at 30 mg/kg, po […] by rotarod test relative to control. The format is functional.
Assay [4] deals with GABA-A receptor; alpha-1/beta-2/gamma-2 (Rattus norvegicus, UniProt P18508+P62813+P63138). The assay is described as follows: Displacement of [3H]Ro15-1788 from rat recombinant GABA alpha-1-beta-2-gamma-2 receptor expressed in HEK293 cells. It counts as cell-based. A digest of the protocol:
(§2)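 Crude membranes from clonal mammalian cells expressing recombinant subtypes, grown in MEM/EBSS with 10% FCS at 37 °C, 5% CO2. Membranes resuspended in 10 mM potassium phosphate pH 7.4 with 100 mM KCl. Ki from three independent experiments run in triplicate, means ± SEM.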

The test system of assay [5] is Mus musculus. The assay is described as follows: Effect on learning and memory performance in CD1 Albino mouse assessed as cognition enhancement at 10 mg/kg, po. The format is functional, organism-based. The arrangement: dose 10 mg/kg. A digest of the protocol:
(§3)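 Passive avoidance test in male CD-1 mice dosed po 30 min before training, with retention tested 24 h later. Read-out was the difference in latency (s) to enter the dark compartment between training and retention. Means ± SEM of 9–10 mice; ANOVA with Fischer's test.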

The subject of assay [6] is Mus musculus. Description: Anticonvulsant activity against pentylenetetrazole-induced seizure in CD1 Albino mouse assessed as latency at 3 mg/kg, po. It counts as functional. A digest of the protocol:
(§4)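 Male CD-1 mice (22–24 g) dosed po in 1% carboxymethylcellulose (10 ml/kg); PTZ 90 mg/kg sc given 30 min later. Occurrence of clonic generalized convulsions noted over 30 min and expressed as percent of animals protected; latency (s) also recorded. Means ± SEM; ANOVA with Scheffe post-hoc test, Student's two-tailed t-test for pairs of means.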

Assay [7] relates to Mus musculus. The assay is described as follows: Effect on motor coordination in CD1 Albino mouse assessed as number of falls in 30 secs at 10 mg/kg, po […] by rotarod test relative to control. The format is functional.
In assay [8] the test system is Mus musculus. The assay is described as follows: Anticonvulsant activity against pentylenetetrazole-induced seizure in CD1 Albino mouse at 3 mg/kg, po. It counts as functional. A digest of the protocol: as §4
In assay [9] the test system is Mus musculus. The assay is described as follows: Anticonvulsant activity against pentylenetetrazole-induced seizure in CD1 Albino mouse at 10 mg/kg, po. The format is functional. A digest of the protocol: as §4
Assay [10] concerns the target GABA-A receptor alpha-5/beta-2/gamma-2 (Rattus norvegicus). Description: Displacement of [3H]Ro-151788 from rat recombinant GABA alpha-5-beta-2-gamma-2 receptor expressed in HEK293 cells.
Assay [11] has as its system Mus musculus. The assay is described as follows: Effect on learning and memory performance in CD1 Albino mouse assessed as cognition enhancement at 3 mg/kg, po. It counts as functional, organism-based. The arrangement: dose 3 mg/kg. A digest of the protocol:
as §3

The target of assay [12] is GABA A receptor alpha-3/beta-2/gamma-2 (Rattus norvegicus, UniProt P18508+P20236+P63138). Description: Displacement of [3H]Ro15-1788 from rat recombinant GABA alpha-3-beta-2-gamma-2 receptor expressed in HEK293 cells. The format is cell-based. A digest of the protocol: as §2
Assay [13] concerns Mus musculus. The assay is described as follows: Effect on motor coordination in CD1 Albino mouse assessed as number of falls in 30 secs at 3 mg/kg, po […] by rotarod test relative to control. The format is functional.
Assay [14] relates to Mus musculus. Description: Decrease in ethanol-induced sleeping time in CD1 Albino mouse at 3 mg/kg, po relative to control. It counts as functional, organism-based. The arrangement: dose 3 mg/kg. A digest of the protocol:
(§5)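 Male CD-1 mice given drug po in 1% CMC, then ethanol 4 g/kg ip 30 min later. Sleep time taken as duration of loss of righting reflex, capped at 210 min. Means ± SEM of 5–16 mice; ANOVA with Fischer's test versus controls.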

Assay [15] relates to Mus musculus. Description: Decrease in ethanol-induced sleeping time in CD1 Albino mouse at 10 mg/kg, po relative to control. It counts as functional, organism-based. The arrangement: dose 10 mg/kg. A digest of the protocol: as §5
In assay [16] the test system is Mus musculus. The assay is described as follows: Anxiogenic-like effect in CD1 Albino mouse assessed as decrease in number of transfers from one compartment to another at 10 mg/kg in light-dark box test. The format is functional, organism-based. Set-up: dose 10 mg/kg. A digest of the protocol:
as §1

The test system of assay [17] is Mus musculus. Description: Anticonvulsant activity against pentylenetetrazole-induced seizure in CD1 Albino mouse at 30 mg/kg, po. The format is functional. A digest of the protocol: as §4

Activity calls are given as the source filed them. The calls are words filed in the database; no cut-off is given here.

Sequence of GABA-A receptor; alpha-1/beta-2/gamma-2 (P18508 whole entry): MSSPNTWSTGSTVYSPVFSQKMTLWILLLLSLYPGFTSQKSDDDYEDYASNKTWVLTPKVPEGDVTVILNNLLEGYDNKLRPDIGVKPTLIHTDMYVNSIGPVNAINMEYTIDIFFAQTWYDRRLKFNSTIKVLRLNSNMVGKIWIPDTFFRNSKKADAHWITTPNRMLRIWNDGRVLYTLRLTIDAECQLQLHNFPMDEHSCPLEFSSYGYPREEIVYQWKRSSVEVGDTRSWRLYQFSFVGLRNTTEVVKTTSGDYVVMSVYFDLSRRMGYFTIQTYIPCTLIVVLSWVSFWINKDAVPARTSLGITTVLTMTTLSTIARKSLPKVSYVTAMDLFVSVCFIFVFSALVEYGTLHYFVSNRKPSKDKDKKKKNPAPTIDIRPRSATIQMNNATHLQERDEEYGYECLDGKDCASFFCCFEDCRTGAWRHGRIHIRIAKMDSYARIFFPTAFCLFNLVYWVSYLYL
Sequence of GABA-A receptor; alpha-1/beta-2/gamma-2 (P62813 whole entry): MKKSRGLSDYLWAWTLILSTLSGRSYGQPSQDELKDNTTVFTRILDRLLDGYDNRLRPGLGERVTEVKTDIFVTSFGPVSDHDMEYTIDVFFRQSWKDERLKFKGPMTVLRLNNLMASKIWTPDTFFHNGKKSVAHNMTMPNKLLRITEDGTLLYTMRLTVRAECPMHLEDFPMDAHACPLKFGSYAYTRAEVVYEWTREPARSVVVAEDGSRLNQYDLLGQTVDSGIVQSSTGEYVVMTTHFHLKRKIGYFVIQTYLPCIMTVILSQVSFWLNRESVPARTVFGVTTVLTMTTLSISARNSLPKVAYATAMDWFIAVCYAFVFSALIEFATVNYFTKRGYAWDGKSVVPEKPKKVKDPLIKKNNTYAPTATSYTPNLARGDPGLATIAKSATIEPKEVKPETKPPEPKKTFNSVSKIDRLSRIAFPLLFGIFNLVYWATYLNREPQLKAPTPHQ
Sequence of GABA-A receptor; alpha-1/beta-2/gamma-2 (P63138 whole entry): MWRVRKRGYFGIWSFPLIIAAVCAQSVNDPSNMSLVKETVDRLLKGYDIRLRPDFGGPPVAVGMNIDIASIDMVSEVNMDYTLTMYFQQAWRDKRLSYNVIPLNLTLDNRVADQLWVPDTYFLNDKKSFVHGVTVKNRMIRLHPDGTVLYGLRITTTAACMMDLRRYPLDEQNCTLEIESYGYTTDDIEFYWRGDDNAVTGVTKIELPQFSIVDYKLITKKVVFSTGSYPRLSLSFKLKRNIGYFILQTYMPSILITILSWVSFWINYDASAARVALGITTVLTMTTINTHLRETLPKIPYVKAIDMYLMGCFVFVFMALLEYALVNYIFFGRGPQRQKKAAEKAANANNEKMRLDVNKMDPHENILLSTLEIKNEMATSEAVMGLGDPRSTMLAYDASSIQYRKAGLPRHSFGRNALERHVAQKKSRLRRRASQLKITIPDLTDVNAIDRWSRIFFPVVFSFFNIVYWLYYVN
Sequence of GABA A receptor alpha-3/beta-2/gamma-2 (P18508 whole entry): as the sequence (P18508 whole entry) above
Sequence of GABA A receptor alpha-3/beta-2/gamma-2 (P20236 whole entry): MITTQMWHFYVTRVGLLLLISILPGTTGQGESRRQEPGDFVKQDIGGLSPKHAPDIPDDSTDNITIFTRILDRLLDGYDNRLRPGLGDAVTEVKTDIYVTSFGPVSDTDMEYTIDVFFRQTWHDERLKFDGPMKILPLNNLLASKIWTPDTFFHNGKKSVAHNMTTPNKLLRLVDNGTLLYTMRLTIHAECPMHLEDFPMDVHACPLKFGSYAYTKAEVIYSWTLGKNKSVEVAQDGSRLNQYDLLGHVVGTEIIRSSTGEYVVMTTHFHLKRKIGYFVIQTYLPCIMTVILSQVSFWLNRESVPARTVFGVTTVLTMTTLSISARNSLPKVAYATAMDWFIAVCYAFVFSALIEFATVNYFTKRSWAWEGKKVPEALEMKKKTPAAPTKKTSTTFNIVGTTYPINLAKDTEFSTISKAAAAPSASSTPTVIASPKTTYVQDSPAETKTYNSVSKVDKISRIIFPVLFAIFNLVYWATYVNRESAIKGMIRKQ
Sequence of GABA A receptor alpha-3/beta-2/gamma-2 (P63138 whole entry): as the sequence (P63138 whole entry) above

With `Cc1ccc2c(c1)n1ncc(Cl)c1n[n+]2[O-]`, the Ki in assay [1] came out at 196 nM.

Regarding `[O-][n+]1nc2c(I)cnn2c2cc(O)ccc21`, the affinity in assay [1] corresponds to a Ki of 1700 nM.

For `CCOc1ccc2n[n+]([O-])c3c(Br)cnn3c2c1`, the affinity in assay [1] corresponds to a Ki of 15.6 nM.

`[O-][n+]1nc2c(I)cnn2c2cc(OCCCl)ccc21`: the affinity in [1], expressed as Ki, was 62 nM.

In [1], `CCCOc1ccc2c(c1)n1ncc(I)c1n[n+]2[O-]` displayed a Ki of 12 nM.

For `CCCCOc1ccc2c(c1)n1ncc(I)c1n[n+]2[O-]`, the inhibition constant Ki in [1] is 5.4 nM.

On to `C#CCOc1ccc2c(c1)n1ncc(I)c1n[n+]2[O-]`, for which the Ki in assay [1] came to 0.8 nM.

As to `[O-][n+]1nc2c(Br)cnn2c2cc(Br)ccc21`, the affinity in [1], expressed as Ki, was 73 nM.

As for `[O-][n+]1nc2c(Br)cnn2c2cc(Cl)ccc21`, in assay [1], the Ki came to 120 nM.

In assay [1], `[O-][n+]1nc2c(Cl)cnn2c2cc(I)ccc21` had a Ki of 202 nM.

In assay [1], `CCOc1ccc2c(c1)n1ncc(Cl)c1n[n+]2[O-]` showed a Ki of 160 nM.

Regarding `CCOc1ccc2n[n+]([O-])c3c(I)cnn3c2c1`, the result in assay [2], in assay [5] and in assay [11] was Active. In addition, the Activity came to 0.6 in assay [3]; 293.4 s in assay [6]; 0.4 in assay [7]; 0% in assay [8]; 12.5% in [9]. The inhibitory constant (Ki) in assay [4] was determined as 2.6 nM; in [10], 70 nM; in assay [1], 1.7 nM; in assay [12] it was 12.3 nM.

`Cc1ccc2c(c1)n1ncc(I)c1n[n+]2[O-]` returned a Ki in assay [1] of 12 nM.

As for `CCOc1ccc2c(c1)n1ncc(I)c1n[n+]2[O-]`, the Activity in assay [13] is 0.2; in assay [3], 0.2; in [7], 0.2; in assay [8] it was 10%; in assay [9] it was 0%; in [17], 0%. Also, the result in assay [14], in assay [2], in assay [15], in assay [5], in assay [16] and in assay [11] was Active. In addition, the Ki in assay [4] came out at 4.1 nM; in [10], 99 nM; in assay [1], 4.8 nM; in assay [12], 34 nM.

Regarding `[O-][n+]1nc2c(I)cnn2c2cc(I)ccc21`, in assay [1], the Ki was determined as 14 nM.

Consider `[O-][n+]1nc2c(Br)cnn2c2cc(I)ccc21`, for which the Ki in assay [1] was 81 nM.

`[O-][n+]1nc2c(I)cnn2c2cc(Br)ccc21`: in assay [1], the Ki turned out to be 14 nM.

As to `COc1ccc2c(c1)n1ncc(I)c1n[n+]2[O-]`, affinity in assay [1] was put at a Ki of 13.5 nM.

With `CCOc1ccc2c(c1)n1ncc(Br)c1n[n+]2[O-]`, the affinity in assay [1], expressed as Ki, was 36.9 nM.

Regarding `[O-][n+]1nc2c(I)cnn2c2cc(OCC3CC3)ccc21`, affinity in [1] was put at a Ki of 7.6 nM.

Take `[O-][n+]1nc2c(Cl)cnn2c2cc(Br)ccc21`: in assay [1], the inhibitory constant (Ki) came to 332 nM.

`COCCOc1ccc2c(c1)n1ncc(I)c1n[n+]2[O-]`: the inhibitory constant (Ki) in [1] came out at 37 nM.

As for `[O-][n+]1nc2c(Cl)cnn2c2cc(Cl)ccc21`, the Ki in assay [1] came to 374 nM.

In turn, `Clc1ccc2nnc3c(I)cnn3c2c1` returned a Ki in assay [1] of 22.8 nM.

In assay [1], `CN(C)CCOc1ccc2c(c1)n1ncc(I)c1n[n+]2[O-]` registered a Ki of 233 nM.

Consider `CC(C)Oc1ccc2c(c1)n1ncc(I)c1n[n+]2[O-]`, for which the Ki in assay [1] came out at 42 nM.

`CCOc1ccc2nnc3c(I)cnn3c2c1`: the Activity in [13] came to 0.3; in assay [6] it was 237.7 s; in assay [7] it was 0.7; in assay [8], 0%; in [9], 0%; in [17] it was 0%. In addition, the Ki amounted to 13.8 nM in assay [4], 95 nM in [10], 18 nM in assay [1] and 133 nM in assay [12].

In assay [1], `CSc1ccc2c(c1)n1ncc(I)c1n[n+]2[O-]` yielded an inhibition constant Ki of 15.8 nM.

As to `CN1C(=O)CN=C(c2ccccc2)c2cc(Cl)ccc21` [DIAZEPAM], the Activity was found to be 1.2 in [13] and 100% in assay [8]. This molecule registered a Ki in assay [1] of 10 nM.

`CCCCCOc1ccc2c(c1)n1ncc(I)c1n[n+]2[O-]`: in assay [1], the affinity, expressed as Ki, was 6.5 nM.

For `Cc1ccc2c(c1)n1ncc(Br)c1n[n+]2[O-]`, the Ki in [1] was determined as 53.2 nM.
